Data on five compounds can be found in ChEMBL document CHEMBL4828738, “Design, synthesis and evaluation of novel 5-phenylthiophene derivatives as potent fungicidal of Candida albicans and antifungal reagents of fluconazole-resistant fungi” (Eur J Med Chem, 2021).

One data set deals with CYP2C9 (Homo sapiens, UniProt P11712). Kind of data set: Inhibition of CYP2C9 in human liver Microsome using diclofenac as substrate preincubated for 10 mins followed by NADPH addition and further incubated for 10 mins as substrate by LC-MS/MS analysis relative to control. The following applies: liver microsomes, probe diclofenac. For orientation: Microsomes from liver hold many membrane-bound enzymes, among them those of drug oxidation.

The next data set has as its target CYP2D6 (Homo sapiens, UniProt P10635). Briefly: Inhibition of CYP2D6 in human liver Microsome using dextromethorphan as substrate preincubated for 10 mins followed by NADPH addition and further incubated for 10 mins as substrate by LC-MS/MS analysis relative to control. The following applies: liver microsomes, probe dextromethorphan.
The test system of another data set is A549. Kind of data set: Cytotoxicity against human A549 cells assessed as reduction in cell viability measured after 96 hrs by MTT assay. The class given is ADME, cell-based. The following applies: A549, 96 h. For orientation: Formazan colour is commonly taken as a measure of viable cells.
Data set [1] in a line: Metabolic stability in human plasma assessed as half life after 60 mins by LC-MS/MS analysis. The class given is ADME, cell-free.
Data set [2] in a line: Metabolic stability in human plasma assessed as parent compound remaining after 60 mins by LC-MS/MS analysis. The class given is ADME, cell-free. The following applies: read-out: Stability.
In the next data set the test system is Cryptococcus neoformans. Kind of data set: Antifungal activity against Cryptococcus neoformans CGMCC2.3161 assessed as fungal growth inhibition by CLSI protocol based method. It counts as functional.
Data set [3] has as its system Candida albicans. Kind of data set: Anti-biofilm activity in Candida albicans CPCC400616 assessed as inhibition of biofilm formation incubated for 3 hrs by XTT assay. It counts as functional. Put shortly: (§1)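 C. albicans CPCC400616 suspension placed in wells at 37 °C. Non-adherent cells and medium were removed at 3, 6, 18 or 24 h and wells washed with PBS. Compounds were added at a range of concentrations in fresh RPMI 1640 and incubated a further 24 h at 37 °C. Biofilm metabolic activity was read by XTT reduction.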

Data set [4] relates to Candida albicans. Kind of data set: Anti-biofilm activity in Candida albicans CPCC400616 assessed as inhibition of biofilm formation incubated for 6 hrs by XTT assay. The class given is functional. Put shortly: as §1
Data set [5] relates to Candida albicans. Kind of data set: Antifungal activity against fluconazole-resistant Candida albicans 103 assessed as fungal growth inhibition by CLSI protocol based method.
Data set [6] has as its system Candida albicans. Briefly: Antifungal activity against fluconazole-resistant Candida albicans 311 assessed as fungal growth inhibition by CLSI protocol based method.
The test system of another data set is Candida tropicalis. Briefly: Antifungal activity against Candida tropicalis CGMCC 2.3739 assessed as fungal growth inhibition by CLSI protocol based method. It counts as functional.
The test system of another data set is Pichia kudriavzevii. Briefly: Antifungal activity against Candida krusei GIM2.1 assessed as fungal growth inhibition by CLSI protocol based method. The class given is functional.
The subject of data set [7] is Candida albicans. Kind of data set: Fungicidal activity against Candida albicans ATCC SC5314 assessed as inhibition of visible fungal growth measured after 48 hrs. The class given is functional.
In data set [8] the test system is Candida albicans. Briefly: Anti-biofilm activity in Candida albicans CPCC400616 assessed as inhibition of biofilm formation incubated for 18 hrs by XTT assay. The class given is functional. Summed up:
as §1

Data set [9] has as its system Candida albicans. Briefly: Antifungal activity against fluconazole-resistant Candida albicans 901 assessed as fungal growth inhibition by CLSI protocol based method.
Data set [10] is described as follows: Metabolic stability in human plasma assessed as parent compound remaining after 120 mins by LC-MS/MS analysis. The class given is ADME, cell-free. The following applies: read-out: Stability.
Data set [11] has as its system Candida albicans. Kind of data set: Antifungal activity against fluconazole-resistant Candida albicans 632 assessed as fungal growth inhibition by CLSI protocol based method.
The subject of a further data set is Candida parapsilosis. Briefly: Antifungal activity against Candida parapsilosis GIM2.190 assessed as fungal growth inhibition by CLSI protocol based method. The following applies: Lodderomyces parapsilosis. It counts as functional.
Data set [12] has as its system Candida albicans. Kind of data set: Anti-biofilm activity in Candida albicans CPCC400616 assessed as inhibition of biofilm formation incubated for 24 hrs by XTT assay. It counts as functional. Put shortly:
as §1

For data set [13], the system named is Candida albicans. Kind of data set: Antifungal activity against Candida albicans ATCC SC5314 assessed as fungal growth inhibition by CLSI protocol based method. It counts as functional.
Data set [14] deals with Candida albicans. Briefly: Antifungal activity against fluconazole-resistant Candida albicans 100 assessed as fungal growth inhibition by CLSI protocol based method.
For another data set, the system named is MCF7. Briefly: Cytotoxicity against human MCF7 cells assessed as reduction in cell viability measured after 96 hrs by MTT assay. It counts as ADME, cell-based. The following applies: MCF7, 96 h.
The next data set concerns THLE-2. Briefly: Cytotoxicity against human THLE-2 cells assessed as reduction in cell viability measured after 96 hrs by MTT assay. The following applies: THLE-2, 96 h. It counts as ADME, cell-based.
The test system of data set [15] is Candida albicans. Kind of data set: Antifungal activity against fluconazole-resistant Candida albicans 904 assessed as fungal growth inhibition by CLSI protocol based method.
Data set [16] relates to Candida albicans. Kind of data set: Antifungal activity against Candida albicans CPCC400616 assessed as fungal growth inhibition by CLSI protocol based method. It counts as functional.
The next data set deals with Nakaseomyces glabratus. Kind of data set: Antifungal activity against Candida glabrata assessed as fungal growth inhibition by CLSI protocol based method. It counts as functional.
Data set [17] has as its target T1, Lanosterol 14-alpha demethylase (Candida albicans (strain SC5314 / ATCC MYA-2876) (Yeast), UniProt P10613). Briefly: Inhibition of CYP51 in Candida albicans assessed as other sterols level at 0.25 ug/ml measured after 18 hrs by GC-MS analysis relative to control. Set-up: scale not given: the % may be the effect or the level left. The following applies: at 0.25 µg/mL.

For data set [18], the target named is T1, Lanosterol 14-alpha demethylase. Briefly: Inhibition of CYP51 in Candida albicans assessed as lanosterol level at 0.25 ug/ml measured after 18 hrs by GC-MS analysis relative to control. Set-up: scale not given: the % may be the effect or the level left. The following applies: at 0.25 µg/mL.
The target is the same in data set [19]. Briefly: Inhibition of CYP51 in Candida albicans assessed as ergosterol level at 0.25 ug/ml after 18 hrs by GC-MS analysis (reference value: 96.93 %). Set-up: scale not given: the % may be the effect or the level left. The following applies: at 0.25 µg/mL.
Data set [20] has the same target. Briefly: Inhibition of CYP51 in Candida albicans assessed as 14alpha-methylfecosterol level at 0.25 ug/ml measured after 18 hrs by GC-MS analysis relative to control. Set-up: scale not given: the % may be the effect or the level left. The following applies: at 0.25 µg/mL.
The target is the same in data set [21]. Briefly: Inhibition of CYP51 in Candida albicans assessed as Eburicol level at 0.25 ug/ml measured after 18 hrs by GC-MS analysis relative to control. Set-up: scale not given: the % may be the effect or the level left. The following applies: at 0.25 µg/mL.

pIC50: −log10 of the molar value. In brackets after ≈: the same amount, converted by molar mass. Where only a bound is given, the exact number is not on record here.

T1 sequence (P10613 whole entry): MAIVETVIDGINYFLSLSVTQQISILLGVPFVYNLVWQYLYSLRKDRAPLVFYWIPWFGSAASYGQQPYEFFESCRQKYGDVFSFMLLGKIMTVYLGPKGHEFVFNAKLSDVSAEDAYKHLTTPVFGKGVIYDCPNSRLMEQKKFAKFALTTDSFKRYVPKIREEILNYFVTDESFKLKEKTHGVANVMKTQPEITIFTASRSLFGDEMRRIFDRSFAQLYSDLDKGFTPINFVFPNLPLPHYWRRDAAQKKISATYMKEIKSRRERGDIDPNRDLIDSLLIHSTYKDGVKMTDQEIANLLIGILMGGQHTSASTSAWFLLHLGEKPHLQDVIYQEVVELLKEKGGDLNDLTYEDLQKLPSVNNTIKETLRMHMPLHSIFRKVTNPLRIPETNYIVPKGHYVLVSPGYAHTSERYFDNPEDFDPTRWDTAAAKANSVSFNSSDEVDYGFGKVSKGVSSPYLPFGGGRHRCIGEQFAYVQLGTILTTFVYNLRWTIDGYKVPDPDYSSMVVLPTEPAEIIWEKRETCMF
CYP2C9, sequence (P11712 whole entry): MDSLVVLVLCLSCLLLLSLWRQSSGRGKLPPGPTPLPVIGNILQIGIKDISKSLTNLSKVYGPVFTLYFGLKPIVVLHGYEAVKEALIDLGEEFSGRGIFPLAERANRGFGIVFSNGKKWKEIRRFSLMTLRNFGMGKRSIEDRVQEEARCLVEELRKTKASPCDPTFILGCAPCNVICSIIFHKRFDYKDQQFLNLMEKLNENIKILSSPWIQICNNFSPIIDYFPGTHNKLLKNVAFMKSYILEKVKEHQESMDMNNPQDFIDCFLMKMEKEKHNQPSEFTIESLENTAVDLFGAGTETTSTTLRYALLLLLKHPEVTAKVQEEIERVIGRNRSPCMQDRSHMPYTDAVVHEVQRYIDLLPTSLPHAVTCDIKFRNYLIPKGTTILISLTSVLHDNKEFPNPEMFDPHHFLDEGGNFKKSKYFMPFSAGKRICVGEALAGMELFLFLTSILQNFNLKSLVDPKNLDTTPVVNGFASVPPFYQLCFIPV
CYP2D6, sequence (P10635 whole entry): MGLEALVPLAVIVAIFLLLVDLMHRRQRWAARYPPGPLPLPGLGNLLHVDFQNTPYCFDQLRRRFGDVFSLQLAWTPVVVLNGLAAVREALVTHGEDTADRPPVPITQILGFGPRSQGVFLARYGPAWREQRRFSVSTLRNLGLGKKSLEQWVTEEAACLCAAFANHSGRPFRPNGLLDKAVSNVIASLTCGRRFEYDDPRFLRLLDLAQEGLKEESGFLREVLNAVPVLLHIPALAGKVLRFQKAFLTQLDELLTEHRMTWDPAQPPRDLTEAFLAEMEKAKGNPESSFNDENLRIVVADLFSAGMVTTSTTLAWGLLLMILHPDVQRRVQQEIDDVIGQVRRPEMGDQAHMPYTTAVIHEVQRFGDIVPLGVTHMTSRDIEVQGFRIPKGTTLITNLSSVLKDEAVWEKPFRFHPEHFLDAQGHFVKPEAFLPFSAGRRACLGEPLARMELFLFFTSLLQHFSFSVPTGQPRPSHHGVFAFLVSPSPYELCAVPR

As a reminder, the inhibition is the drop in the measured response relative to a control, in per cent. At CYP2C9, `Nc1ccc(S(=O)(=O)Nc2ccnn2-c2ccccc2)cc1` [SULFAPHENAZOLE] had an inhibition at 10 min of 84.5%.
With `C=C[C@H]1C[N@@]2CC[C@H]1C[C@@H]2[C@@H](O)c1ccnc2ccc(OC)cc12` [QUINIDINE], the inhibition at 10 min against CYP2D6 came out at 96.2%.
In general, pIC50 refers to −log10 of the IC50, conventionally taken in molar units. Usually half-life stands for how long it takes for the measured level to halve. A word on the MIC: it is the lowest concentration that inhibits growth of the organism. In general, MFC refers to the lowest tested concentration that kills the fungus rather than only halting it. As for `O=C(NC(Cn1ccnc1)C(=O)c1cccc(F)c1)c1ccc(-c2ccc(Cl)cc2)s1` (configuration not stated), the pIC50 in the data set on A549 is 4.58; in the data set on MCF7, below 4.52; with THLE-2, 5.32. Also, in data set [1], the half-life was 1.85 h. The remaining at 1 h in [2] amounted to 73.4%. For the same compound, the MIC amounted to 0.25 µg/mL (≈ 0.551 µM) in the data set with Cryptococcus neoformans; 2 µg/mL (≈ 4.41 µM) in the data set on Candida albicans [5]; 1 µg/mL (≈ 2.2 µM) with Candida albicans [6]; 0.125 µg/mL (≈ 0.275 µM) with Candida tropicalis; 0.25 µg/mL (≈ 0.551 µM) in the data set on Pichia kudriavzevii; 2 µg/mL (≈ 4.41 µM) in the data set on Candida albicans [9]. Moreover, the MIC was 0.5 µg/mL (≈ 1.1 µM) in the data set with Candida albicans [11]; 0.5 µg/mL (≈ 1.1 µM) in the data set with Candida parapsilosis; 0.06 µg/mL (≈ 0.132 µM) with Candida albicans [13]; 2 µg/mL (≈ 4.41 µM) in the data set on Candida albicans [14]; 2 µg/mL (≈ 4.41 µM) in the data set on Candida albicans [15]; 0.125 µg/mL (≈ 0.275 µM) with Candida albicans [16]. For the same compound, in the data set with Nakaseomyces glabratus, the MIC stood at 1 µg/mL (≈ 2.2 µM). Further, the MBIC50 with Candida albicans [3] was 2 µg/mL; in the data set with Candida albicans [4], 16 µg/mL; with Candida albicans [8], above 64 µg/mL; with Candida albicans [12] it was above 64 µg/mL. For the same compound, the MFC with Candida albicans [7] turned out to be 25 µg/mL (≈ 55.1 µM). The remaining at 2 h in data set [10] stood at 47.1%.
In the case of `OC(Cn1cncn1)(Cn1cncn1)c1ccc(F)cc1F` [FLUCONAZOLE], the Activity is on record as 4.21% in data set [17]; 34.42% in data set [18]; 3.15% in data set [19]; 22.35% in data set [20]; 29.02% in data set [21]. Moreover, the pIC50 with A549, in the data set with MCF7 and in the data set on THLE-2 was below 4.52 in each case. Moreover, the MIC with Cryptococcus neoformans is 4 µg/mL (≈ 13.1 µM); in the data set on Candida albicans [5] it was above 64 µg/mL; in the data set with Candida albicans [6], above 64 µg/mL; in the data set with Candida tropicalis it was 0.5 µg/mL (≈ 1.63 µM); in the data set on Pichia kudriavzevii, 8 µg/mL (≈ 26.1 µM); in the data set with Candida albicans [9], above 64 µg/mL. Besides, the MIC in the data set with Candida albicans [11] was above 64 µg/mL; in the data set with Candida parapsilosis, 2 µg/mL (≈ 6.53 µM); in the data set with Candida albicans [13] it was 0.5 µg/mL (≈ 1.63 µM); in the data set with Candida albicans [14], above 64 µg/mL; with Candida albicans [15] it was above 64 µg/mL; in the data set with Candida albicans [16], 1 µg/mL (≈ 3.27 µM). Moreover, in the data set with Nakaseomyces glabratus, the MIC was found to be 4 µg/mL (≈ 13.1 µM). Further, the MBIC50 in the data set with Candida albicans [3] is 32 µg/mL; in the data set on Candida albicans [4] it was above 64 µg/mL; in the data set on Candida albicans [8], above 64 µg/mL; in the data set with Candida albicans [12], above 64 µg/mL. For the same compound, the MFC in the data set with Candida albicans [7] is above 64 µg/mL.
Take `CCC(C)n1ncn(-c2ccc(N3CCN(c4ccc(OCC5COC(Cn6cncn6)(c6ccc(Cl)cc6Cl)O5)cc4)CC3)cc2)c1=O` (configuration not stated) [ITRACONAZOLE]: the pIC50 with A549, with MCF7 and with THLE-2 was below 4.52 throughout. Besides, the minimum inhibitory concentration (MIC) was found to be 0.125 µg/mL (≈ 0.177 µM) in the data set on Cryptococcus neoformans; 0.03 µg/mL (≈ 0.0425 µM) with Candida tropicalis; 0.125 µg/mL (≈ 0.177 µM) in the data set with Pichia kudriavzevii; 0.125 µg/mL (≈ 0.177 µM) in the data set on Candida parapsilosis; 0.03 µg/mL (≈ 0.0425 µM) in the data set on Candida albicans [13]; 0.03 µg/mL (≈ 0.0425 µM) in the data set with Candida albicans [16]. Besides, in the data set on Nakaseomyces glabratus, the minimum inhibitory concentration (MIC) is 0.125 µg/mL (≈ 0.177 µM). For the same compound, the MBIC50 in the data set on Candida albicans [3] is 16 µg/mL; in the data set on Candida albicans [4], 32 µg/mL; in the data set with Candida albicans [8], above 64 µg/mL; with Candida albicans [12] it was above 64 µg/mL. Besides, the MFC in the data set with Candida albicans [7] is 16 µg/mL (≈ 22.7 µM).
